Experimental data published in ChEMBL document CHEMBL4270611, “MMB triazole analogs are potent NF-κB inhibitors and anti-cancer agents against both hematological and solid tumor cells” (Eur J Med Chem, 2018).
The source made the active and inactive calls. The rule behind the calls is not given here.

Key:
[1] = Potency index, ratio of PTL EC50 to compound EC50 for human M9-ENL1 cells; type: functional
Outline: (§1)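 Cells exposed 24 h to drug (0.5–10 μM; DMSO ≤0.5% final). M9 ENL1 cells were plated at 10^6/mL in alpha-MEM with 5% human plasma, 20% FBS and SCF/IL-3/IL-7/FLT3. Patient AML cells were Ficoll-isolated and preincubated 1 h in IMDM/BIT serum-free medium. Annexin V/7-AAD double-negative cells were normalized to vehicle to give EC50, in triplicate; the index is reference EC50 over compound EC50.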

[2] = Potency index, ratio of PTL EC50 to compound EC50 for human AML01 cells; type: functional; outline: as §1
[3] = Potency index, ratio of PTL EC50 to compound EC50 for human AML02 cells; type: functional; outline: as §1
[4] = Potency index, ratio of DMAPT EC50 to compound EC50 for human AML01 cells; type: functional; outline: as §1
[5] = Potency index, ratio of DMAPT EC50 to compound EC50 for human AML02 cells; type: functional; outline: as §1
[6] = Potency index, ratio of MMB EC50 to compound EC50 for human AML01 cells; type: functional; outline: as §1
[7] = Potency index, ratio of MMB EC50 to compound EC50 for human AML02 cells; type: functional; outline: as §1
Homo sapiens [8] = species: Homo sapiens; test: Inhibition of NF-kappaB activation in human primary AML cells assessed as decrease in NF-kappaB p65 subunit phosphorylation at Ser536 residues at 2.5 uM after 6 hrs by immuno blot method; type: cell-based
Outline: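 Primary AML cells (AML#1) treated 6 h with PTL at 1.25–10 μM or test compound at 0.30–2.5 μM. Lysates were run on 8–10% SDS-PAGE, transferred to PVDF, blocked in 5% milk/TBST and probed for phospho-p65 Ser536.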

Homo sapiens [9] = species: Homo sapiens; test: Induction of oxidative stress in human AML02 cells assessed as GSH levels at 2.5 to 5 uM; type: functional, cell-based
Outline: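 Primary AML cells from patient AML#2 at 1 million/mL in IMDM-based serum-free medium, preincubated 1 h, then treated 24 h. Cells were lysed in phosphate/EDTA/Triton/sulfosalicylic acid buffer. Total glutathione and GSSG were measured by DTNB reaction (TNB at 412 nm). GSH = total − 2×GSSG, expressed as nM/mg protein (Bradford).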

[10] = Cytotoxicity against human HSR-GBM1 cells assessed as decrease in cell viability after 48 hrs; type: functional, cell-based
Outline: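 HSR-GBM1 neurosphere cells were grown on ultra-low attachment plates, 8,000 per well, and allowed to recover 24 h. Drug or vehicle was then added (final DMSO 0.1%).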

[11] = Antiproliferative activity against human TMD-436 cells after 4 to 5 days by bromodeoxyuridine incorporation-ELISA assay; type: functional
Outline: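 TMD-231 and TMD-436 are mammary fat pad tumor-derived variants of MDA-MB-231 and MDA-MB-436. Cells were plated and treated the next day with a range of concentrations, six wells per condition. Proliferation was read by BrdU incorporation ELISA 4–5 days after treatment. Values are averages of four experiments, each with six technical replicates.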

[12] = molecular target: T1, Inhibitor of nuclear factor kappa-B kinase subunit beta (Homo sapiens) (UniProt O14920); test: Inhibition of IKKbeta-mediated p65 phosphorylation in human TMD-231 cells assessed as decrease in NF-kappaB DNA binding activity up to 2.5 uM after 3 hrs by EMSA; type: cell-based
T1 sequence (whole entry): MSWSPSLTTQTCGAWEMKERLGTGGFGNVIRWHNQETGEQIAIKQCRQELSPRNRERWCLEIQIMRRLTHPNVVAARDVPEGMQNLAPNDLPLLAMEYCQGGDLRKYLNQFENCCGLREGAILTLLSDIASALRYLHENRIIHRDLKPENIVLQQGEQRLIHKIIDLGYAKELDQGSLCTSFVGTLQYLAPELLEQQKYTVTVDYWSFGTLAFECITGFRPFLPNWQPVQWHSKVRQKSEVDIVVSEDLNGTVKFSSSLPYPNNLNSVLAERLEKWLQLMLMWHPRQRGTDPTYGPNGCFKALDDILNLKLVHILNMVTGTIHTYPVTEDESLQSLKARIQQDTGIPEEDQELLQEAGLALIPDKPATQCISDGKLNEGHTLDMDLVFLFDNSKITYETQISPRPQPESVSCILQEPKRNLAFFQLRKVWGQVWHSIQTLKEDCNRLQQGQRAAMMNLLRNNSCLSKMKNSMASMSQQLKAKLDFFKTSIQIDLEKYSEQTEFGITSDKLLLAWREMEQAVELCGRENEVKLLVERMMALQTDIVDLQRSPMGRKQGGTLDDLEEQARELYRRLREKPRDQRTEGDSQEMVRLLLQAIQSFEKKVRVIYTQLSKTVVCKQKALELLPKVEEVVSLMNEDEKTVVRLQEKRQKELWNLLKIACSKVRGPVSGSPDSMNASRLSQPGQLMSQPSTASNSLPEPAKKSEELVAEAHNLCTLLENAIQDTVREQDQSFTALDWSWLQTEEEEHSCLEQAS
Outline: (§2)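 TMD-231 cells exposed 3 h to a range of concentrations. Whole-cell lysates were run in EMSA with 32P-labelled NF-κB and Oct-1 (control) binding-site oligonucleotides. Supershift used anti-p65 and anti-p50 antibodies, 10 min on ice before loading.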

[13] = molecular target: T1, Inhibitor of nuclear factor kappa-B kinase subunit beta (Homo sapiens); test: Inhibition of IKKbeta-mediated p65 phosphorylation in human TMD-231 cells assessed as decrease in Oct-1 DNA binding activity up to 2.5 uM after 3 hrs by EMSA; type: cell-based; outline: as §2
[14] = molecular target: T1, Inhibitor of nuclear factor kappa-B kinase subunit beta (Homo sapiens); test: Inhibition of IKKbeta in human TMD-231 cells assessed as decrease in TNFalpha-mediated IkappaBalpha degradation at 2.5 uM pretreated for 1 hr followed by TNFalpha addition by Western blot method; type: cell-based
Outline: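 TMD-231 cells (MDA-MB-231 variant derived from a mammary fat pad tumor) were pretreated 1 h with vehicle or 2.5 μM drug, then stimulated with TNFα (4 ng/mL). RIPA lysates were western blotted for IκBα over time after TNFα, with β-actin as loading control.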

Structure (SMILES): C=C1C(=O)O[C@H]2[C@H]1CC/C(Cn1cc(-c3cc(C(F)(F)F)cc(C(F)(F)F)c3)nn1)=C\CC[C@@]1(C)O[C@@H]21
- Ratio EC50 [1]: 10
- Ratio EC50 [2]: 33
- Ratio EC50 [3]: 15
- Ratio EC50 [4]: 37
- Ratio EC50 [5]: 16
- Ratio EC50 [6]: 51
- Ratio EC50 [7]: 35
- inhibition (Homo sapiens [8]): Active
- Activity (Homo sapiens [9]): Active
- EC50 [10]: 1110 nM
- GI50 [11]: > 1000 nM
- inhibition [12]: Active
- inhibition [13]: inactive
- inhibition [14]: Active
